# ChEMBL document CHEMBL1140072, “Discovery of novel and cardioselective diltiazem-like calcium channel blockers via virtual screening” (J Med Chem, 2008)
# Tests used:
# [1] = Dissociation constant, pKa of the compound; type: physicochemical
# In short: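 pKa values are calculated in silico, not measured experimentally.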
# [2] = Negative inotropic activity in guinea pig left atrium assessed as decrease in atrial tension at 5 uM relative to control; type: functional, Cavia porcellus, Cardiac atrium; parameters: scale not given: the % may be the effect or the level left
# [3] = Negative inotropic activity in guinea pig left atrium assessed as decrease in atrial tension relative to control; type: functional, tissue-based; details: Cavia porcellus, Cardiac atrium
# Aorta [4] = assay: Vasorelaxant activity in K+-depolarized guinea pig aorta assessed as inhibition of calcium-induced contraction at 100 uM; type: functional; details: Cavia porcellus
# [5] = Negative chronotropic activity in guinea pig spontaneously beating right atrium assessed as decrease in atrial rate at 100 uM relative to control; parameters: scale not given: the % may be the effect or the level left
# L-type calcium channel = L-type calcium channel (Rattus norvegicus, UniProt P22002+P27732+Q02485); assay: Displacement of [3H]diltiazem from L-type calcium channel in Sprague-Dawley rat cardiac myocytes at 10 uM; type: cell-based; details: probe [3H]diltiazem, read-out: Activity
# [6] = Negative inotropic activity in guinea pig left atrium assessed as decrease in atrial tension at 10 uM relative to control; type: functional, Cavia porcellus, Cardiac atrium; parameters: scale not given: the % may be the effect or the level left
# Ileum [7] = assay: Vasorelaxant activity in K+-depolarized guinea pig ileum longitudinal smooth muscle assessed as inhibition of calcium-induced contraction at 100 uM; type: functional; details: Cavia porcellus
# [8] = Negative inotropic activity in guinea pig left atrium assessed as decrease in atrial tension at 50 uM relative to control; type: functional, tissue-based, Cavia porcellus, Cardiac atrium; parameters: scale not given: the % may be the effect or the level left
# [9] = Negative chronotropic activity in guinea pig spontaneously beating right atrium assessed as decrease in atrial rate at 100 uM relative to control; type: functional, tissue-based, Cavia porcellus, Cardiac atrium; parameters: scale not given: the % may be the effect or the level left
# [10] = Negative inotropic activity in guinea pig left atrium assessed as decrease in atrial tension at 100 uM relative to control; type: functional, tissue-based, Cavia porcellus, Cardiac atrium; parameters: scale not given: the % may be the effect or the level left
# Ileum [11] = assay: Vasorelaxant activity in K+-depolarized guinea pig ileum longitudinal smooth muscle assessed as inhibition of calcium-induced contraction at 50 uM; type: functional; details: Cavia porcellus
# Ileum [12] = assay: Vasorelaxant activity in K+-depolarized guinea pig ileum longitudinal smooth muscle assessed as inhibition of calcium-induced contraction; type: functional, tissue-based; details: Cavia porcellus
# Aorta [13] = assay: Vasorelaxant activity in K+-depolarized guinea pig aorta assessed as inhibition of calcium-induced contraction at 50 uM; type: functional; details: Cavia porcellus
# Ileum [14] = assay: Vasorelaxant activity in K+-depolarized guinea pig ileum longitudinal smooth muscle assessed as inhibition of calcium-induced contraction at 10 uM; type: functional; details: Cavia porcellus
# [15] = Negative chronotropic activity in guinea pig spontaneously beating right atrium assessed as decrease in atrial rate at 5 uM relative to control; type: functional, Cavia porcellus, Cardiac atrium; parameters: scale not given: the % may be the effect or the level left
# Ileum [16] = assay: Vasorelaxant activity in K+-depolarized guinea pig ileum longitudinal smooth muscle assessed as inhibition of calcium-induced contraction at 1 uM; type: functional; details: Cavia porcellus
# [17] = molecular target: Voltage-gated L-type calcium channel (Rattus norvegicus, UniProt P22002+Q02485+P27732); assay: Displacement of [3H]diltiazem from L-type calcium channel in Sprague-Dawley rat cardiac myocytes; type: cell-based
# In short: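 Rat cardiomyocyte preparation. [3H]diltiazem at 5 nM is incubated with test compound at increasing concentrations from 0.1 nM to 100 µM. The readout is the inhibition of [3H]diltiazem binding to the benzothiazepine site.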
# [18] = Negative inotropic activity in guinea pig left atrium assessed as decrease in atrial tension at 1 uM relative to control; type: functional, Cavia porcellus, Cardiac atrium; parameters: scale not given: the % may be the effect or the level left
# [19] = Negative chronotropic activity in guinea pig spontaneously beating right atrium assessed as decrease in atrial rate at 10 uM relative to control; type: functional, Cavia porcellus, Cardiac atrium; parameters: scale not given: the % may be the effect or the level left
EC50 [3],IC50 (Ileum [12]),SMILES,inhibition at 100 µM (Aorta [4]),inhibition at 100 µM (Ileum [7]),Activity [9],Activity [10],also measured
840 nM,–,Cc1ccccc1CC(=O)c1ccc(O)c(CN(C)C)c1O,4%,–,–,–,pKa [1]: 10.7; Activity [2]: 78%; Activity [5]: 48%
450 nM,–,CN1CCN(S(=O)(=O)c2cccc3cccnc23)CC1,18%,28%,–,–,inhibition at 10 µM (L-type calcium channel): 60%; Activity [6]: 84%; Activity [5]: 19%
340 nM,–,COc1ccc(Cl)cc1NC(=O)N1CCN(C)CC1,7%,44%,10%,–,Activity [8]: 67%
1110 nM,3280 nM,CN(Cc1ccccc1)Cc1ccnc(Br)c1O,2%,–,6%,70%,inhibition at 50 µM (Ileum [11]): 57%
970 nM,18400 nM,COc1ccccc1NC(=O)OCC1CCCCN1C (configuration not stated),10%,73%,17%,87%,–
430 nM,–,O=S(=O)(c1cccc2c(Cl)cccc12)N1CCCNCC1,–,–,–,98%,inhibition at 50 µM (Aorta [13]): 43%; inhibition at 10 µM (Ileum [14]): 40%; Activity [5]: 46%
790 nM,110 nM,COc1ccc([C@@H]2Sc3ccccc3N(CCN(C)C)C(=O)[C@@H]2OC(C)=O)cc1 [DILTIAZEM],88%,–,–,–,Activity [6]: 78%; Activity [15]: 94%; EC30 [3]: 70 nM; IC50 [3]: 2600 nM; inhibition at 1 µM (Ileum [16]): 98%
730 nM,16500 nM,CC(C)(CNC(=S)Nc1ccccc1)N1CCOCC1,20%,76%,10%,94%,–
300 nM,20300 nM,CN(C)CCNc1cc(-c2cccnc2)nc2ccccc12,5%,72%,4%,–,Activity [2]: 76%
250 nM,9340 nM,CN(C)CCOC(c1ccc(Cl)cc1)c1ccccn1 (configuration not stated) [CARBINOXAMINE],28%,–,48%,76%,EC30 [3]: 480 nM; inhibition at 50 µM (Ileum [11]): 62%; Ki [17]: 1080 nM
350 nM,20200 nM,CN(C)CCNC(=O)c1cc2ccccc2cc1O,13%,61%,35%,90%,Ki [17]: 450 nM
2170 nM,–,COc1cc2c(cc1OC)[C@H]1CC(=O)[C@H]3CCC[C@H]3N1CC2,3%,–,4%,64%,–
3590 nM,–,CCc1c(C)cc(C)cc1OC[C@@H](O)CNC(C)C,30%,–,40%,–,Activity [8]: 76%
310 nM,14100 nM,O=S(=O)(c1ccc(Cl)cc1)N(C1CCNCC1)C1CC1,19%,–,–,–,Activity [8]: 76%; inhibition at 50 µM (Ileum [11]): 89%; Activity [5]: 64%
–,–,CC(C)NC[C@@H](O)COc1cccc2ccccc12 [DEXPROPRANOLOL],36%,74%,–,–,Activity [8]: 92%; Activity [5]: 26%
70 nM,–,CCO[C@]1(c2ccc(Br)cc2)SC=C(C)n2c1noc2=O,11%,3%,–,–,Activity [18]: 58%; Activity [19]: 16%
520 nM,–,O=C(COc1ccccc1Cl)N1CCNCC1,1%,–,3%,–,Activity [8]: 60%
6260 nM,–,COc1ccc(CN(CCN(C)C)c2ccccn2)cc1 [PYRILAMINE],23%,–,47%,81%,–
840 nM,–,Cc1cc(C(C)(C)C)cc(C)c1NC(=O)CN1CCOCC1,26%,–,29%,–,Activity [6]: 87%
250 nM,–,CCN(CC)CCOc1ccc2ccc(=O)oc2c1,14%,22%,28%,–,Activity [6]: 67%
1050 nM,–,CCOc1ccc(NC(=O)CCN(CC)CC)cc1,11%,–,30%,79%,–
